TRPC4 agonist = activators of mouse TRPC4 channel; HEK293 TRPC4beta/mu-opioid, Fluo4 calcium fluorescence; hits give high values; AID 2237; Q9QUQ5; 310,000 compounds, 0.49% hits; B-score at 10 µM;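 active = B-score above 5 SD of library B-scores, and initial fluorescence ratio not above library mean plus 5 SD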;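 note: positive B-score marks a calcium rise read as TRPC4 activation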
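Assay system – TRPC4beta and mu-opioid receptor HEK293 stable cells · Measured by – Fluo4 fluorescence, kinetic · Schedule – dye loading 45 min room temperature, 110 s kinetic read · Read-out – B-scored integrated calcium fluorescence ratio · Controls – buffer and maximal DAMGO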
TRPC4 inh = blocks the mouse TRPC4 cation channel | AID 2247 | 300,000 compounds, 0.39% hits | B-score at 10 µM | HEK293 TRPC4beta/mu-opioid, DAMGO-evoked Fluo4 calcium flux; hits give low values | Q9QUQ5;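 active = B-score over 3 SD under the library average, no early fluorescence shift, positive overall ratio signal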
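Signal: kinetic Fluo4 fluorescence imaging of calcium influx. Material: stable TRPC4beta/mu-opioid receptor HEK293 cells. Probe or stimulus: DAMGO in two steps, submaximal then maximal.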
TRPC6 activator = activators of mouse TRPC6 channel | Q61143 | HEK293-TRPC6 membrane potential dye fluorescence; hits give high values | B-score at 10 µM | 310,000 compounds, 0.13% hits | AID 2550;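 active = B-score of the integrated fluorescence ratio above library mean plus 3 SD, and starting fluorescence ratio within library mean plus 5 SD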;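 note: higher score means more depolarization so channel activation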
TRPC6 inhibitor = inhibitors of mouse TRPC6 channel; 310,000 compounds, 1.1% hits; HEK293-TRPC6, membrane potential dye, ACh-evoked depolarization; hits give low values; B-score at 10 µM; Q61143; AID 2553;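 active = B-score under library mean minus 3 SD, initial fluorescence not abnormally high, positive integrated signal ratio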;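 note: B-score derived from integrated fluorescence ratio over the kinetic read; more negative B-score means stronger inhibition of depolarization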
TRPC4 PAM = allosteric potentiators of mouse TRPC4 channel. Q9QUQ5. HEK293 TRPC4beta/mu-opioid, DAMGO EC20, Fluo-4 Ca2+ flux; hits give high values. B-score at 10 µM. 310,000 compounds, 0.42% hits;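 active = B-score of calcium response area above 5 SD of library B-scores, with initial fluorescence ratio within 5 SD of library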;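 note: B-score of integrated fluorescence ratio over time as area under calcium response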
* = called active by the depositor; i = inactive; . = no result shown. Compounds with a hit are over-represented: about 2.3% of the library has one in this group of screens.

SMILES | TRPC4 agonist | TRPC4 inh | TRPC6 activator | TRPC6 inhibitor | TRPC4 PAM
COc1ccc2cc(-c3ccon3)ccc2c1 | i | i | i | i | i
Cc1cccc(Nc2nc(NCCCN3CCOCC3)nc(N)c2[N+](=O)[O-])c1 | i | -6* | i | i | i
CC(C)c1[nH]nc2c1C(C1C=CCCC1)C(C#N)=C(N)O2 (configuration not stated) | i | i | i | i | 21*
C/C=C(/C)C(=O)O[C@@H]1c2cc(OC)c(OC)c(OC)c2-c2c(cc3c(c2OC)OCO3)C[C@H](C)[C@]1(C)O | i | . | i | i | 16*
CCN(c1ccccc1)P(=O)(Nc1ccccc1)Nc1ccccc1 | i | i | i | i | i
O=C(COc1ccccc1)NNC(=S)NC(=O)c1ccc(Cl)cc1Cl | 69* | i | i | i | i
CCN(CC)CCN1C(=O)C2C(C(=O)Nc3ccc(C(C)C)cc3)C3C=CC2(O3)C1C(=O)NC1CCCCC1 (configuration not stated) | 63* | -6* | i | i | i
Fc1ccc(C2CCNCC2COc2ccc3c(c2)OCO3)cc1 (configuration not stated) | 102* | i | i | i | i
COc1ccc(CNC2CCCC2)c(OC)c1OC | i | i | i | i | i
COCCn1c(CN2CCN(C(c3ccccc3)c3ccccc3)CC2)nc2c1c(=O)n(C)c(=O)n2C | i | i | i | i | i
CCOC(=O)C1(C)/C(=N/Nc2ccc(Cl)cc2)C(=O)C(=O)N1c1ccccc1 (configuration not stated) | i | i | i | i | i
Cc1cc(Br)ccc1OCCn1ccnc1 | 116* | i | i | i | i
Cc1ccc2nc(NCc3ccccc3)c(C=NCc3ccccc3)c(=O)n2c1 | i | i | i | i | i
COc1ccc(N(CC(=O)NCc2ccccc2OC)S(=O)(=O)c2ccc(C)cc2)cc1Cl | i | i | i | i | i
Cc1ccc2[nH]c(C(=O)O)c(-c3ccccc3)c2c1 | i | i | i | i | i
Cc1sc2ncnc(NCC(O)c3ccc([N+](=O)[O-])cc3)c2c1C (configuration not stated) | i | i | i | i | i
Cn1nccc1C(=O)NC1CCN(Cc2ccccc2)CC1 | i | i | i | i | i
Cn1nc(-c2ccc(Cl)cc2)nc2c(=O)n(C)c(=O)nc1-2 | i | i | i | -5.1* | i
Cc1cccc(-c2n[nH]c(=S)n2Cc2ccccc2)c1 | i | i | i | i | i
COc1ccc2c(c1)c1ncn(CCN3CCCC3)c(=O)c1n2C | i | i | i | i | 15*
CN(Cc1ccccc1)C1CCN(Cc2ccccc2[N+](=O)[O-])CC1 | i | i | i | i | i
CCCCCCCCn1c2c(c(=N)c3ccccc31)CCC2 | i | i | i | i | i
COc1ccc(/C=N/Nc2cc(C)nc3ccc(OC)cc23)c(OC)c1 | i | i | i | -5.39* | i
CCOc1ccc(N2C(=O)CNC2=S)cc1 | i | i | i | i | i
CCN(CC)CCn1c(=N)n(CC(O)COc2ccccc2)c2ccccc21 (configuration not stated) | i | -6* | i | i | i
SMILES | TRPC4 agonist | TRPC4 inh | TRPC6 activator | TRPC6 inhibitor | TRPC4 PAM
Cc1cccc2c(=O)cc(C)n(CC(=O)N3CCOCC3)c12 | i | i | i | i | i
Cc1ccc(C(=O)NNC(=S)NC(=O)c2ccco2)cc1 | 133* | i | i | i | i
Cc1cc(/C(N)=N/OC(=O)Nc2ccc(Cl)cc2)no1 | i | i | i | i | i
Cc1ccc(NC(=O)c2cc(N3C(=O)C=CC3=O)ccc2N2CCOCC2)cc1 | i | -6* | i | i | i
CN(CCOc1ccc(Br)cc1)CC(O)c1ccccc1 (configuration not stated) | 149* | i | i | i | i
CCOc1cc(N2CCOCC2)c(OCC)cc1NC(=O)CN1CCc2ccccc2C1 | i | i | i | i | 12*
O=C(Nc1ccccn1)c1ccc(Cl)c(S(=O)(=O)N2CCCCCC2)c1 | i | i | i | i | i
O=C(Nc1nnc(-c2ccc3c(c2)CCCC3)o1)c1ccccc1Cl | i | i | i | i | i
C/C(N)=C(/C#N)C(=O)CN1C(=O)NC(Cc2c[nH]c3ccccc23)C1=O (configuration not stated) | i | i | i | i | i
C=CCc1ccc(OCC(O)CN2CCN(Cc3ccc(Cl)cc3)CC2)c(OC)c1 (configuration not stated) | i | i | i | i | 10*
Cc1cccc(Nc2nc(N)c([N+](=O)[O-])c(NCc3ccco3)n2)c1 | i | i | i | i | 10*
CCCC(=O)N1CCc2cc(-c3nc(N)sc3C)ccc21 | 101* | i | i | i | i
CC1C/C(=N/NC(=O)c2ccc(CSc3nc4ccccc4[nH]3)cc2)CC(C)(C)C1 (configuration not stated) | i | i | i | i | i
Cc1ccccc1-c1nn(-c2ccc(F)cc2F)cc1CNC1CC1 | i | i | i | i | i
COC(=O)NCC(c1ccc2c(c1)OCO2)N1CCN(c2ccc(OC)cc2)CC1 (configuration not stated) | 67* | i | i | i | i
c1ccc(N2CCN(c3nc(-c4ccccn4)nc4ccccc34)CC2)cc1 | i | i | i | -5.62* | i
O=C(c1ccc2c(c1)OCO2)C1CCCN(Cc2cccn2-c2cccnc2)C1 (configuration not stated) | i | -6* | i | i | i
CN(C(=O)CCN1C(=O)c2ccccc2C1=O)c1ccccc1 | i | i | i | i | i
Cc1cccc(N/N=C(\C(N)=O)C2=NC(C)(C)Cc3ccccc32)c1 | i | i | i | i | 14*
NCC(c1ccc(Cl)cc1Cl)c1c[nH]c2ccccc12 (configuration not stated) | i | i | i | i | 26*
COc1ccc(C2C(C(C)=O)=C(O)C(=O)N2c2ccc(O)cc2)cc1 (configuration not stated) | i | i | i | i | i
Cc1onc(-c2ccccc2Cl)c1C(=O)Nc1ccc(S(=O)(=O)N2CCCC2)cc1 | i | i | i | i | 10*
COc1ccc2[nH]c(C(=O)Nc3ccc4c(c3)OCO4)cc2c1 | i | i | i | i | i
Clc1cc(Br)ccc1OCCn1ccnc1 | 84* | -6* | i | i | i

High-throughput results deposited in PubChem by Johns Hopkins Ion Channel Center.
